ChEMBL document CHEMBL3580574, “Design, Synthesis, and Biological Evaluation of Hexacyclic Tetracyclines as Potent, Broad Spectrum Antibacterial Agents” (J Med Chem, 2015)
In brackets after ≈: the same amount, converted by molar mass.

Assays:
Pseudomonas aeruginosa [1] = test: Antibacterial activity against Pseudomonas aeruginosa 694 infected in iv dosed immunocompetent CD-1 mouse thigh infection model assessed as reduction in colony forming units administered twice daily at 2 hrs and 12 hrs post-infection measured 24 hrs post-drug treatment; assay type: functional, organism-based
How it was run: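 Thigh model: inoculum given intramuscularly into the right thigh on day 0. IV dosing with vehicle, test agent or comparator at 2 and 12 h postinfection. Untreated groups were harvested at 2 and 24 h. Thigh muscle was collected at 24 h postinfection, homogenized in PBS pH 7.4, diluted and plated on Brain Heart Infusion agar + 0.5% charcoal. Read-out: CFU per gram thigh.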

Pseudomonas aeruginosa [2] = test: Antibacterial activity against Pseudomonas aeruginosa 1145 assessed as bacterial growth inhibition by susceptibility testing assay; assay type: functional
How it was run: (§1)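 Broth microdilution MIC per CLSI in 96-well plates; compound stocks prepared and serially diluted in sterile deionized water; cation-adjusted Mueller Hinton broth prepared fresh and held at 4 °C before testing, supplemented with lysed horse blood as appropriate; runs accepted when comparator antibiotics fell within QC ranges for appropriate ATCC quality control strains.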

Pseudomonas aeruginosa [3] = test: Antibacterial activity against Pseudomonas aeruginosa 1145 infected in immunocompetent BALB/c mouse lung infection model assessed as log reduction in colony forming units at 40 mg/kg, iv bid administered at 2 hrs and 12 hrs post-infection measured 24 hrs post-drug treatment; assay type: functional
How it was run: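 Female BALB/c mice (18−20 g) received intranasal inoculum under light anesthesia. IV treatment at 2 and 12 h postinfection, six mice per group per dose. An untreated group was harvested at 2 h. Lungs were taken 24 h after treatment start, weighed, homogenized, diluted and plated on MacConkey medium overnight at 37 °C, 5% CO2. Read-out: CFU per gram lung.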

Staphylococcus aureus [4] = test: Antibacterial activity against Staphylococcus aureus 101 ATCC 29213 assessed as bacterial growth inhibition by susceptibility testing assay; assay type: functional; details: Staphylococcus aureus, 101 ATCC 29213; read-out: MIC
How it was run: (§2)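 Broth microdilution MIC per CLSI in cation-adjusted Mueller Hinton broth, made fresh and held at 4 °C before testing. Medium supplemented with lysed horse blood where appropriate. Compound stocks prepared and serially diluted in sterile deionized water. Runs were accepted against QC ranges for comparator antibiotics and ATCC QC strains.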

Staphylococcus aureus [5] = test: Antibacterial activity against methicillin-resistant, tet(M) tetracycline-resistant Staphylococcus aureus 161 assessed as bacterial growth inhibition by susceptibility testing assay; assay type: functional; details: Staphylococcus aureus, 161; read-out: MIC; how it was run: as §1
Staphylococcus aureus [6] = test: Antibacterial activity against tet(K) tetracycline-resistant Staphylococcus aureus 158 assessed as bacterial growth inhibition by susceptibility testing assay; assay type: functional; details: Staphylococcus aureus, 158; read-out: MIC
Enterococcus faecalis = test: Antibacterial activity against tet(M) tetracycline-resistant Enterococcus faecalis 327 assessed as bacterial growth inhibition by susceptibility testing assay; assay type: functional; details: Enterococcus faecalis, 327; read-out: MIC; how it was run: as §1
Enterococcus faecium = test: Antibacterial activity against tet(M) tetracycline-resistant Enterococcus faecium 404 assessed as bacterial growth inhibition by susceptibility testing assay; assay type: functional; details: Enterococcus faecium, 404; read-out: MIC
Streptococcus pneumoniae = test: Antibacterial activity against tet(M) tetracycline-resistant Streptococcus pneumoniae 160 assessed as bacterial growth inhibition by susceptibility testing assay; assay type: functional; details: Streptococcus pneumoniae, 160; read-out: MIC
Escherichia coli [7] = test: Antibacterial activity against Escherichia coli 107 ATCC 25922 assessed as bacterial growth inhibition by susceptibility testing assay; assay type: functional; details: Escherichia coli, 107 ATCC 25922; read-out: MIC; how it was run: as §2
Escherichia coli [8] = test: Antibacterial activity against tet(A) tetracycline-resistant Escherichia coli 155 assessed as bacterial growth inhibition by susceptibility testing assay; assay type: functional; details: Escherichia coli, 155; read-out: MIC; how it was run: as §1
Klebsiella pneumoniae = test: Antibacterial activity against Klebsiella pneumoniae 457 harboring CTX-M-15 gene assessed as bacterial growth inhibition by susceptibility testing assay; assay type: functional; details: Klebsiella pneumoniae, 457; read-out: MIC; how it was run: as §1
Proteus mirabilis = test: Antibacterial activity against Proteus mirabilis 385 assessed as bacterial growth inhibition by susceptibility testing assay; assay type: functional; details: Proteus mirabilis, 385; read-out: MIC; how it was run: as §2
Pseudomonas aeruginosa [9] = test: Antibacterial activity against Pseudomonas aeruginosa 555 BAA-47 assessed as bacterial growth inhibition by susceptibility testing assay; assay type: functional; details: Pseudomonas aeruginosa, 555 BAA-47; read-out: MIC; how it was run: as §2
Enterobacter cloacae = test: Antibacterial activity against tet(A) tetracycline-resistant Enterobacter cloacae 603 assessed as bacterial growth inhibition by susceptibility testing assay; assay type: functional; details: Enterobacter cloacae, 603; read-out: MIC; how it was run: as §1
Acinetobacter baumannii = test: Antibacterial activity against tet(B) tetracycline-resistant Acinetobacter baumannii 250 assessed as bacterial growth inhibition by susceptibility testing assay; assay type: functional; details: Acinetobacter baumannii, 250; read-out: MIC; how it was run: as §1
[10] = system: Stenotrophomonas maltophilia; test: Antibacterial activity against Stenotrophomonas maltophilia 256 assessed as bacterial growth inhibition by susceptibility testing assay; assay type: functional; details: Stenotrophomonas maltophilia, 256; read-out: MIC
How it was run: (§3)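 Medium supplemented with lysed horse blood where appropriate. Compound stocks prepared and serially diluted in sterile deionized water. Runs were accepted against QC ranges for comparator antibiotics and ATCC QC strains.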

Burkholderia cenocepacia = test: Antibacterial activity against Burkholderia cenocepacia 240 assessed as bacterial growth inhibition by susceptibility testing assay; assay type: functional; details: Burkholderia cenocepacia, 240; read-out: MIC; how it was run: as §3

Structure (SMILES) | inhibition (Pseudomonas aeruginosa [1]) | MIC (Pseudomonas aeruginosa [2]) | log10CFU/g (Pseudomonas aeruginosa [3]) | MIC (Staphylococcus aureus [4]) | MIC (Staphylococcus aureus [5]) | MIC (Staphylococcus aureus [6]) | MIC (Enterococcus faecalis) | MIC (Enterococcus faecium) | MIC (Streptococcus pneumoniae) | MIC (Escherichia coli [7]) | MIC (Escherichia coli [8]) | MIC (Klebsiella pneumoniae) | MIC (Proteus mirabilis) | MIC (Pseudomonas aeruginosa [9]) | MIC (Enterobacter cloacae) | MIC (Acinetobacter baumannii) | MIC [10] | MIC (Burkholderia cenocepacia)
CN(C)[C@@H]1C(O)=C(C(N)=O)C(=O)[C@@]2(O)C(O)=C3C(=O)c4c(O)c5c(c(F)c4C[C@H]3C[C@@H]12)[C@@H]1[C@@H](CCN1C)CN5 (stereo in doubt; 10c) | Dose-dependent effect | – | – | – | – | – | – | – | – | – | – | – | – | – | – | – | – | –
C[C@@H](O)[C@H]1C(=O)N2C(C(=O)O)=C(S[C@@H]3CN[C@H](C(=O)N(C)C)C3)[C@H](C)[C@H]12 [MEROPENEM] | – | 4 µg/mL (≈ 10.4 µM) | 2 | – | – | – | – | – | – | – | – | – | – | – | – | – | – | –
CCN1CC[C@H]2CNc3c(O)c4c(c(F)c3[C@H]21)C[C@H]1C[C@H]2[C@H](N(C)C)C(O)=C(C(N)=O)C(=O)[C@@]2(O)C(O)=C1C4=O | – | – | – | 0.25 µg/mL (≈ 0.449 µM) | 0.5 µg/mL (≈ 0.898 µM) | 0.0625 µg/mL (≈ 0.112 µM) | 0.125 µg/mL (≈ 0.225 µM) | 0.0625 µg/mL (≈ 0.112 µM) | ≤ 0.0156 µg/mL | 0.0625 µg/mL (≈ 0.112 µM) | 0.25 µg/mL (≈ 0.449 µM) | 1 µg/mL (≈ 1.8 µM) | 1 µg/mL (≈ 1.8 µM) | 8 µg/mL (≈ 14.4 µM) | 0.5 µg/mL (≈ 0.898 µM) | 2 µg/mL (≈ 3.59 µM) | 1 µg/mL (≈ 1.8 µM) | 16 µg/mL (≈ 28.7 µM)
NCC[C@H](O)C(=O)N[C@@H]1C[C@H](N)[C@@H](O[C@H]2O[C@H](CN)[C@@H](O)[C@H](O)[C@H]2O)[C@H](O)[C@H]1O[C@H]1O[C@H](CO)[C@@H](O)[C@H](N)[C@H]1O [AMIKACIN] | – | 1 µg/mL (≈ 1.71 µM) | 2 | – | – | – | – | – | – | – | – | – | – | – | – | – | – | –
CCCN1CC[C@@]2(C)CNc3c(O)c4c(c(F)c3[C@@H]12)C[C@H]1C[C@H]2[C@H](N(C)C)C(O)=C(C(N)=O)C(=O)[C@@]2(O)C(O)=C1C4=O | – | – | – | 0.5 µg/mL (≈ 0.855 µM) | 8 µg/mL (≈ 13.7 µM) | 0.125 µg/mL (≈ 0.214 µM) | 8 µg/mL (≈ 13.7 µM) | 4 µg/mL (≈ 6.84 µM) | 0.5 µg/mL (≈ 0.855 µM) | 1 µg/mL (≈ 1.71 µM) | 4 µg/mL (≈ 6.84 µM) | 16 µg/mL (≈ 27.4 µM) | 32 µg/mL (≈ 54.7 µM) | > 32 µg/mL | 16 µg/mL (≈ 27.4 µM) | 16 µg/mL (≈ 27.4 µM) | 4 µg/mL (≈ 6.84 µM) | > 32 µg/mL
CN(C)[C@@H]1C(O)=C(C(N)=O)C(=O)[C@@]2(O)C(O)=C3C(=O)c4c(O)c5c(c(OC(F)(F)F)c4C[C@H]3C[C@@H]12)[C@@H]1[C@H](CN5)CC2CCCN21 (stereo not given in full) | – | – | – | 0.25 µg/mL (≈ 0.394 µM) | 1 µg/mL (≈ 1.58 µM) | 0.0625 µg/mL (≈ 0.0985 µM) | 0.125 µg/mL (≈ 0.197 µM) | 0.0625 µg/mL (≈ 0.0985 µM) | ≤ 0.0156 µg/mL | 0.0625 µg/mL (≈ 0.0985 µM) | 0.25 µg/mL (≈ 0.394 µM) | 2 µg/mL (≈ 3.15 µM) | 4 µg/mL (≈ 6.3 µM) | 8 µg/mL (≈ 12.6 µM) | 4 µg/mL (≈ 6.3 µM) | 16 µg/mL (≈ 25.2 µM) | 4 µg/mL (≈ 6.3 µM) | 32 µg/mL (≈ 50.4 µM)
CN(C)CCN1CC[C@H]2CNc3c(O)c4c(c(F)c3[C@H]21)C[C@H]1C[C@H]2[C@H](N(C)C)C(O)=C(C(N)=O)C(=O)[C@@]2(O)C(O)=C1C4=O | – | – | – | 4 µg/mL (≈ 6.67 µM) | 16 µg/mL (≈ 26.7 µM) | 1 µg/mL (≈ 1.67 µM) | 8 µg/mL (≈ 13.3 µM) | 4 µg/mL (≈ 6.67 µM) | 1 µg/mL (≈ 1.67 µM) | 8 µg/mL (≈ 13.3 µM) | > 32 µg/mL | 32 µg/mL (≈ 53.4 µM) | > 32 µg/mL | > 32 µg/mL | > 32 µg/mL | > 32 µg/mL | > 32 µg/mL | > 32 µg/mL
CN(C)[C@@H]1C(O)=C(C(N)=O)C(=O)[C@@]2(O)C(O)=C3C(=O)c4c(O)c5c(c(F)c4C[C@H]3C[C@@H]12)C1NCCC1CN5 (mixture of isomers) | – | – | – | 2 µg/mL | 4 µg/mL | 0.5 µg/mL | 2 µg/mL | 1 µg/mL | 0.5 µg/mL | 0.5 µg/mL | 1 µg/mL | 2 µg/mL | 0.5 µg/mL | 32 µg/mL | 8 µg/mL | > 32 µg/mL | > 32 µg/mL | > 32 µg/mL
CN(C)c1cc(NC(=O)CNC(C)(C)C)c(O)c2c1C[C@H]1C[C@H]3[C@H](N(C)C)C(O)=C(C(N)=O)C(=O)[C@@]3(O)C(O)=C1C2=O [TIGECYCLINE] | – | – | – | 0.0625 µg/mL (≈ 0.107 µM) | 0.125 µg/mL (≈ 0.213 µM) | 0.125 µg/mL (≈ 0.213 µM) | 0.125 µg/mL (≈ 0.213 µM) | 0.0312 µg/mL (≈ 0.0533 µM) | 0.0156 µg/mL (≈ 0.0266 µM) | 0.125 µg/mL (≈ 0.213 µM) | 1 µg/mL (≈ 1.71 µM) | 1 µg/mL (≈ 1.71 µM) | 4 µg/mL (≈ 6.83 µM) | 16 µg/mL (≈ 27.3 µM) | 4 µg/mL (≈ 6.83 µM) | 8 µg/mL (≈ 13.7 µM) | 2 µg/mL (≈ 3.41 µM) | 16 µg/mL (≈ 27.3 µM)
CN(C)[C@@H]1C(O)=C(C(N)=O)C(=O)[C@@]2(O)C(O)=C3C(=O)c4c(O)c5c(c(F)c4C[C@H]3C[C@@H]12)[C@H]1NCC[C@@]1(C)CN5 | – | – | – | 4 µg/mL (≈ 7.37 µM) | 16 µg/mL (≈ 29.5 µM) | 1 µg/mL (≈ 1.84 µM) | 4 µg/mL (≈ 7.37 µM) | 1 µg/mL (≈ 1.84 µM) | 0.25 µg/mL (≈ 0.461 µM) | 0.5 µg/mL (≈ 0.922 µM) | 16 µg/mL (≈ 29.5 µM) | 4 µg/mL (≈ 7.37 µM) | 4 µg/mL (≈ 7.37 µM) | 32 µg/mL (≈ 59 µM) | 16 µg/mL (≈ 29.5 µM) | > 32 µg/mL | 32 µg/mL (≈ 59 µM) | > 32 µg/mL
